Laboratory results as given in publication PMC3799977 (Toxicology and applied pharmacology, 2012).

Experiments:
[1] = target: T1, mouse RORα (Mus musculus, UniProt P51448); experiment: CHO-K1 cell-based RORα reporter gene assay; details: for RORα inverse agonistic activity (in words): Fig. 2A; for RIC20 (20% relative inhibitory concentration), RORα assay: inverse agonistic activity, CHO-K1 cells, 24 hr; for ROR activity (RORα): data not shown
T1 sequence (P51448 1-467 isoform P51448-2): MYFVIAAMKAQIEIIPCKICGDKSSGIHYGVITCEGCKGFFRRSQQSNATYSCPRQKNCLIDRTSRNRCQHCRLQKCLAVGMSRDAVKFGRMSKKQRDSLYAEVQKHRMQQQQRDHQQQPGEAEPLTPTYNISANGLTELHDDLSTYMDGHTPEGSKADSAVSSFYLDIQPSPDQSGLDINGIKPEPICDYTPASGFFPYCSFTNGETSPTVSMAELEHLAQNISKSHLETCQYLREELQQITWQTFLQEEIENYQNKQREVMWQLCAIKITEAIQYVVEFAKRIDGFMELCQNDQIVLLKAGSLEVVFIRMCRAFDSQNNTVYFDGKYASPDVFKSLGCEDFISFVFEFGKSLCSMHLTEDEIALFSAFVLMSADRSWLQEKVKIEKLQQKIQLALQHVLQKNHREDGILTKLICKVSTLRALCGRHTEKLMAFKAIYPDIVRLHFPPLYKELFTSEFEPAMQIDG

[2] = target: T2, mouse RORγ (Mus musculus, UniProt P51450); experiment: CHO-K1 cell-based RORγ reporter gene assay; details: for RIC20 (20% relative inhibitory concentration), RORγ assay: inverse agonistic activity, CHO-K1 cells, 24 hr; for ROR activity (RORγ): data not shown
T2 sequence (P51450 1-516): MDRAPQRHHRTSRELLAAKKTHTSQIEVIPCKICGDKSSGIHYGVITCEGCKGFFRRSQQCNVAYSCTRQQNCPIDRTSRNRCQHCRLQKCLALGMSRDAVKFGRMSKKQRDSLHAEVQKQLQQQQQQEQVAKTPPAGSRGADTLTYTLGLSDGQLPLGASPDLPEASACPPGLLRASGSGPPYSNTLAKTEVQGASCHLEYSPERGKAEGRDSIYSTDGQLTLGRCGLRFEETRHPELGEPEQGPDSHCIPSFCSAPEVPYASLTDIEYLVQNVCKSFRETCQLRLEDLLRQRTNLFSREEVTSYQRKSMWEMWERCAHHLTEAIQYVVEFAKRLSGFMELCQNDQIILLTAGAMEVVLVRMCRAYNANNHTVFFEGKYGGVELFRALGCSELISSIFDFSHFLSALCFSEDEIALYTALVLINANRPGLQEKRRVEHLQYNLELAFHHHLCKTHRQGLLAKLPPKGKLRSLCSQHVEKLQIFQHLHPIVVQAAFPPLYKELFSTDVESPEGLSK

[3] = tested on: IL-17A mRNA expression in mouse T lymphoma EL4 cells; experiment: IL-17A mRNA expression in EL4 cells; format: cell-based; details: 6 h; for IL-17 gene expression, dose dependence: PMA/ionomycin-stimulated EL4 cells, 1, 3, 10 or 30 μM; for IL-17 mRNA expression, real-time PCR: highest dose 30 μM
In short: (§1)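 EL4 cells were plated at 2 × 10^6 cells/ml in RPMI-1640 with 10% FBS. Next day they were stimulated with PMA (5 ng/ml) plus ionomycin (1 μM) and given vehicle or 1, 3, 10 or 30 μM test compound at 37°C for 6 h. TRIzol RNA was reverse-transcribed and TaqMan real-time PCR run, normalized to β-actin. Results were expressed relative to stimulated vehicle (=1), mean ± SD, three experiments.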

[4] = tested on: IL-17A mRNA expression in EL4/shNC cells; experiment: IL-17A mRNA expression in control shRNA EL4/shNC cells; format: cell-based, mouse; details: 10 μM, PMA/ionomycin
[5] = tested on: IL-17A mRNA expression in EL4/shRorac cells; experiment: IL-17A mRNA expression in RORα/γ-knockdown EL4/shRorac cells; format: cell-based, mouse; details: 10 μM, PMA/ionomycin, RORα/γ double knockdown
In short: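 EL4/shRorac, a stable RORα/RORγ double-knockdown clone, was made by electroporating a GFP/Neo U6 vector carrying Rora and Rorc shRNAs, then selecting in G418. EL4/shNC (nonsilencing shRNA) served as control. Cells received 10 μM test compound with or without PMA/ionomycin. IL-17 mRNA was measured by real-time RT-PCR, normalized to β-actin, and expressed relative to stimulated vehicle-treated EL4/shNC (=1). Mean ± SD, three experiments.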

[6] = tested on: CHO-K1 cells; experiment: Cytotoxicity check by β-galactosidase activity in the reporter gene assays; format: cell-based, Chinese hamster; details: highest dose (30 μM)
[7] = tested on: RORα mRNA expression in EL4 cells; experiment: RORα mRNA expression in PMA/ionomycin-stimulated EL4 cells; format: cell-based, mouse; details: 6 h
In short: as §1

[8] = tested on: RORγ mRNA expression in EL4 cells; experiment: RORγ mRNA expression in PMA/ionomycin-stimulated EL4 cells; format: cell-based, mouse; details: 6 h
[9] = target: RORα; details: read-out: Ki, binding to RORα; ref Kumar et al. (2010); cited from earlier work
[10] = PMA/ionomycin-stimulated EL4 cells, 10 μM
[11] = PMA/ionomycin-stimulated EL4 cells

Structure (SMILES)	RORα inverse agonistic activity (in words) [1]	RIC20 (20% relative inhibitory concentration), RORα assay [1] [µM]	RIC20 (20% relative inhibitory concentration), RORγ assay [2] [µM]	IL-17A mRNA expression, real-time PCR [3, 10]	IL-17 gene expression, dose dependence [3]	ROR activity (RORα) [1]	ROR activity (RORγ) [2]	also measured
CCCCC(O)(Cn1cncn1)c1ccc(Cl)cc1Cl (stereo not drawn) [Hexaconazole]	weak RORα inverse agonists	21	3.2	significantly inhibited	inhibit IL-17 gene expression in a dose-dependent manner			
C=CCOC(Cn1ccnc1)c1ccc(Cl)cc1Cl (stereo not drawn) [Imazalil]	did not show almost any inverse agonistic activity	> 30	29		inhibit IL-17 gene expression in a dose-dependent manner			IL-17 mRNA expression, real-time PCR [3, 11]: significantly suppressed IL-17 mRNAs
Clc1ccc(CSC(Cn2cncn2)=Nc2ccc(Cl)cc2Cl)cc1 [Imibenconazole]	weak RORα inverse agonists	10	3.3	strongly suppressed IL-17A mRNA expression	inhibit IL-17 gene expression in a dose-dependent manner			IL-17A mRNA expression in EL4/shNC cells [4]: showed inhibitory effects on IL-17A mRNA expression; IL-17 mRNA expression in EL4/shRorac cells [5]: also suppressed IL-17 mRNA expression; cytotoxic effects based on β-galactosidase activity [6]: except for the highest dose (30 μM)
O=S(=O)(c1ccccc1)N(CC(F)(F)F)c1ccc(C(O)(C(F)(F)F)C(F)(F)F)cc1 [T0901317, N-(2,2,2-trifluoroethyl)-N-[4-(2,2,2-trifluoro-1-hydroxy-1-trifluoromethyl-ethyl)-phenyl]-benzene sulfonamide, reference compound]	weak RORα inverse agonists							RORα mRNA expression [7]: did not affect; RORα agonistic activity ([1]; CHO cell-based reporter gene assay): didn’t show any RORα/γ agonistic activity; RORγ mRNA expression [8]: did not affect; Ki [9]: […]; IL-17A mRNA expression, qualitative RT-PCR ([3]; PMA/ionomycin-stimulated EL4 cells, 0.1, 1, 10 μM, Fig. 4A): inhibited IL-17A mRNA expression in a dose-dependent manner; IL-17A mRNA expression, real-time PCR ([3]; PMA/ionomycin-stimulated EL4 cells, 0.1, 1, and 10 μM): significantly inhibited IL-17A mRNA expression; IL-17A gene expression in non-stimulated EL4 cells ([3]; no PMA/ionomycin stimulation, qualitative RT-PCR): neither T0901317 nor the vehicle induced the expression of IL-17A gene; IL-17A mRNA expression in EL4/shNC cells [4]: showed inhibitory effects on IL-17A mRNA expression; IL-17 mRNA expression in EL4/shRorac cells [5]: also suppressed IL-17 mRNA expression; cytotoxic effects based on β-galactosidase activity [6]: except for the highest dose (30 μM)
FC(F)C(F)(F)OCC(Cn1cncn1)c1ccc(Cl)cc1Cl (stereo not drawn) [Tetraconazole]	did not show almost any inverse agonistic activity	> 30	15		inhibit IL-17 gene expression in a dose-dependent manner			IL-17 mRNA expression, real-time PCR [3, 11]: significantly suppressed IL-17 mRNAs
CCCOC/C(=N\c1ccc(Cl)cc1C(F)(F)F)n1ccnc1 [Triflumizole]	weak RORα inverse agonists			significantly inhibited	inhibit IL-17 gene expression in a dose-dependent manner			
CC(C)(C)C(O)C(Oc1ccc(-c2ccccc2)cc1)n1cncn1 (stereo not drawn) [bitertanol]						inactive	inactive	
CCCN(CCOc1c(Cl)cc(Cl)cc1Cl)C(=O)n1ccnc1 [prochloraz]						inactive	inactive	
CCCC1COC(Cn2cncn2)(c2ccc(Cl)cc2Cl)O1 (stereo not drawn) [propiconazole]						inactive	inactive	
CC(C)(C)C(=O)C(Oc1ccc(Cl)cc1)n1cncn1 (stereo not drawn) [triadimefon]						inactive	inactive	
